For 20 molecules, Activity and inhibition results are on record in ChEMBL document CHEMBL1165973, “Design, synthesis and antibacterial activity of novel andrographolide derivatives” (Bioorg Med Chem, 2010).

Structures are written as SMILES. Calls of active or inactive are those of the source. The calls are words filed in the database; no cut-off is given here.

In assay [1] the test system is Pseudomonas aeruginosa. The assay is described as follows: Antibacterial activity at Pseudomonas aeruginosa PAO1 at 2 mM. Format: functional, organism-based.
The test system of assay [2] is Pseudomonas aeruginosa PAO1. The assay is described as follows: Inhibition of Pseudomonas aeruginosa PAO1 quorum sensing assessed as inhibition of pycocyanin production at 0.5 mM after 24 hrs by spectrometry. The essentials: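 PAO1 grown overnight in LB, washed in fresh medium and diluted to OD600 0.05. Aliquots were grown 24 h in tubes with compound at 0.5 mM. Pyocyanin was extracted from filtered culture supernatant and quantified by a published method. Significance versus untreated control was set at P < 0.05.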

In assay [3] the test system is Pseudomonas aeruginosa PAO1. As to the kind of experiment: Inhibition of Pseudomonas aeruginosa PAO1 quorum sensing assessed as inhibition of protease production at 0.5 mM after 10 hrs by colorimetric method. The essentials:
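PAO1 grown overnight at 37 °C in PB medium ([…]), washed, diluted to OD600 0.05 and grown to midlog. Cells were washed again, reset to OD600 0.05 and cultured 10 h with compound at 0.5 mM. Filtered supernatant was incubated with azocasein in 10 mM Tris pH 7.2 and 1 mM CaCl₂ for 4 h at 37 °C with agitation, then quenched with NaOH and centrifuged.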

Take `C=C1CC[C@@H]2[C@]3(C)COC(C)(C)O[C@@H]3CC[C@@]2(C)[C@@H]1C/C=C1/C(=O)OC[C@H]1OC(=O)CCCCCCC`: in assay [1], the result was inactive.

`C=C1CC[C@@H]2[C@](C)(CO)[C@H](O)CC[C@@]2(C)[C@@H]1C/C=C1/C(=O)OC[C@H]1OC(=O)CCCCCCC`: the inhibition entry in assay [2] is “Active”. Besides, the outcome in assay [1] was inactive.

`C=C1CC[C@@H]2[C@]3(C)COC(C)(C)O[C@@H]3CC[C@@]2(C)[C@@H]1C/C=C1/C(=O)OC[C@H]1OC(=O)CCCCCCCCCCC`: the result in assay [1] was inactive.

As for `C=C1CC[C@@H]2[C@]3(C)COC(C)(C)O[C@@H]3CC[C@@]2(C)[C@@H]1C/C=C1/C(=O)OC[C@H]1OC(=O)CCCC1CCCC1`, in assay [1], the outcome was inactive.

For the molecule `C=C1CC[C@@H]2[C@](C)(CO)[C@H](O)CC[C@@]2(C)[C@@H]1C/C=C1/C(=O)OC[C@H]1OC(=O)/C=C/C1CCCCC1`, the inhibition result in assay [2] and in assay [3] was “Active” throughout. Moreover, the result in assay [1] was inactive.

For `C=C1CC[C@@H]2[C@]3(C)COC(C)(C)O[C@@H]3CC[C@@]2(C)[C@@H]1C/C=C1/C(=O)OC[C@H]1OC(=O)C12CC3CC(CC(C3)C1)C2`, the outcome in assay [1] was inactive.

Take `C=C1CC[C@@H]2[C@]3(C)COC(C)(C)O[C@@H]3CC[C@@]2(C)[C@@H]1C/C=C1/C(=O)OC[C@H]1OC(=O)/C=C/C`: in assay [1], the outcome was inactive.

On to `C=C1CC[C@@H]2[C@](C)(CO)[C@H](O)CC[C@@]2(C)[C@@H]1C/C=C1/C(=O)OC[C@H]1OC(=O)CCCC[C@H]1CCSS1`, for which the inhibition result in assay [2] and in assay [3] was “Active” in each case.

With `C=C1CC[C@@H]2[C@](C)(CO)[C@H](O)CC[C@@]2(C)[C@@H]1C/C=C1/C(=O)OC[C@H]1OC(=O)CCCC`, the inhibition result in assay [2] was “Active”. In addition, the outcome in assay [1] was inactive.

As for `C=C1CC[C@@H]2[C@](C)(CO)[C@H](O)CC[C@@]2(C)[C@@H]1C/C=C1/C(=O)OC[C@H]1OC(=O)CCCCC`, the inhibition entry in assay [2] and in assay [3] was “Active” in each case. Also, the outcome in assay [1] was inactive.

Regarding `C=C1CC[C@@H]2[C@](C)(CO)[C@H](O)CC[C@@]2(C)[C@@H]1C/C=C1/C(=O)OC[C@H]1OC(=O)CCCCCCCCCCC`, the inhibition entry in assay [2] and in assay [3] was “Active” throughout. For the same molecule, the result in assay [1] was inactive.

On to `C=C1CC[C@@H]2[C@](C)(CO)[C@H](O)CC[C@@]2(C)[C@@H]1C/C=C1/C(=O)OC[C@H]1O`, for which the inhibition result in assay [2] is “Active”.

For `C=C1CC[C@@H]2[C@]3(C)COC(C)(C)O[C@@H]3CC[C@@]2(C)[C@@H]1C/C=C1/C(=O)OC[C@H]1OC(=O)/C=C/C1CCCCC1`, the result in assay [1] was inactive.

Consider `C=C1CC[C@@H]2[C@](C)(CO)[C@H](O)CC[C@@]2(C)[C@@H]1C/C=C1/C(=O)OC[C@H]1OC(=O)/C=C/c1ccco1`, for which the inhibition result in assay [2] and in assay [3] was “Active” in each case. The outcome in assay [1] was inactive.

`C=C1CC[C@@H]2[C@](C)(CO)[C@H](O)CC[C@@]2(C)[C@@H]1C/C=C1/C(=O)OC[C@H]1OC(=O)/C=C/C`: the inhibition entry in assay [2] and in assay [3] was “Active” each time. The result in assay [1] was inactive.

With `C=C1CC[C@@H]2[C@]3(C)COC(C)(C)O[C@@H]3CC[C@@]2(C)[C@@H]1C/C=C1/C(=O)OC[C@H]1OC(=O)CCCCC`, the result in assay [1] was inactive.

Regarding `C=C1CC[C@@H]2[C@](C)(CO)[C@H](O)CC[C@@]2(C)[C@@H]1C/C=C1/C(=O)OC[C@H]1OC(=O)CCCCC1CCCC1`, the inhibition entry in assay [2] and in assay [3] was “Active” each time. Also, the outcome in assay [1] was inactive.

As for `C=C1CC[C@@H]2[C@]3(C)COC(C)(C)O[C@@H]3CC[C@@]2(C)[C@@H]1C/C=C1/C(=O)OC[C@H]1OC(=O)CCCC`, the outcome in assay [1] was inactive.

Consider `C=C1CC[C@@H]2[C@]3(C)COC(C)(C)O[C@@H]3CC[C@@]2(C)[C@@H]1C/C=C1/C(=O)OC[C@H]1OC(=O)/C=C/c1ccco1`, for which the result in assay [1] was inactive.

In the case of `C=C1CC[C@@H]2[C@](C)(CO)[C@H](O)CC[C@@]2(C)[C@@H]1C/C=C1/C(=O)OC[C@H]1OC(=O)CC12CC3CC(CC(C3)C1)C2`, the inhibition entry in assay [2] and in assay [3] was “Active” each time. Also, the result in assay [1] was inactive.
